The M2OR odorant receptor database
Numbering of substitutions follows the chain as printed.

Columns and labels:
Settings in all cases: stereoisomer not certain
[1] = tested on: T1, O56A4 I247V
T1 sequence (whole entry): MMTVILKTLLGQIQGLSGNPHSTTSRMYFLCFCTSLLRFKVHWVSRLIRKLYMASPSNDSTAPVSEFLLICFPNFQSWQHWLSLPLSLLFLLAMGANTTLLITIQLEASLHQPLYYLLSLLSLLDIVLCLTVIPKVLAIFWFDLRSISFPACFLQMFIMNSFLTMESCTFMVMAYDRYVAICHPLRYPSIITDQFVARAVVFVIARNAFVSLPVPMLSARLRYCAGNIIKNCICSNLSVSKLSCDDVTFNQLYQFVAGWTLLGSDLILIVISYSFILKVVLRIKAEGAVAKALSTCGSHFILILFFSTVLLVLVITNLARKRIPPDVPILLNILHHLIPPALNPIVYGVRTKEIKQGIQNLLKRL
Procedure, shortened: (§1)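 Each entry records the cell line, G-protein, co-transfected protein and tags used. Methods varied with the source, often transient luciferase assays in mammalian cell lines. A receptor–molecule pair is called responsive (active) if the original authors judged its signal statistically different from baseline and non-responsive (inactive) otherwise.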

[2] = tested on: T2, O56A4
T2 sequence (whole entry): T1 sequence (whole entry) with V247I
Procedure, shortened: as §1

[3] = tested on: T3, O56A5 V104L
T3 sequence (whole entry): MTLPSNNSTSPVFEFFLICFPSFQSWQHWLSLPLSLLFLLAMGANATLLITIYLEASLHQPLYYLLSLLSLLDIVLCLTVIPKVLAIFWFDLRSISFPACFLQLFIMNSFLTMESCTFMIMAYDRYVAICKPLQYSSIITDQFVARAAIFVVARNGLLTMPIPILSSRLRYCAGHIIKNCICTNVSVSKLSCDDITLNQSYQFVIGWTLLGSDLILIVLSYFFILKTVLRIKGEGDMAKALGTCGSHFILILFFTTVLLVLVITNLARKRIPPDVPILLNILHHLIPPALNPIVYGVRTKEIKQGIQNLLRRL
Procedure, shortened: as §1

[4] = tested on: T4, O56B1 C106R L214F
T4 sequence (whole entry): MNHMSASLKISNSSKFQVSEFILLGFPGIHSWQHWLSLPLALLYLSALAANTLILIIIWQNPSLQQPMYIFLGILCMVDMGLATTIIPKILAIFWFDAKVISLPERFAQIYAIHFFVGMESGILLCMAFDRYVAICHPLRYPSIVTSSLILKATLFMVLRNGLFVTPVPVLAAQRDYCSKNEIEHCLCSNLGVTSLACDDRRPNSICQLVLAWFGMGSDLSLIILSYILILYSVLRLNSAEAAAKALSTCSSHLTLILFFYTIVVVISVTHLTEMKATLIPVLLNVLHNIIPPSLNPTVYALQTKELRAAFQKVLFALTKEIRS
Procedure, shortened: as §1

[5] = tested on: T5, O56B1 L214F
T5 sequence (whole entry): T4 sequence (whole entry) with R106C
Procedure, shortened: as §1

[6] = tested on: T6, O56B4
T6 sequence (whole entry): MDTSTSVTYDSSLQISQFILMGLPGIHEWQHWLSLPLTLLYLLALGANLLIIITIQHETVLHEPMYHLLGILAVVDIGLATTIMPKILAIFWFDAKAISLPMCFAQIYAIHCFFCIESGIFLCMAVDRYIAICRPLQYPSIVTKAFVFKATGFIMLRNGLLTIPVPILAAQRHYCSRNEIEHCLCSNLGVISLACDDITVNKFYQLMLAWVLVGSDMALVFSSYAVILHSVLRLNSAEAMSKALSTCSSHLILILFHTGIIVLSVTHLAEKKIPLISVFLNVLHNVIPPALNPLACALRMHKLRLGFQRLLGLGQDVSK
Procedure, shortened: as §1

[7] = tested on: T7, O5AC2
T7 sequence (whole entry): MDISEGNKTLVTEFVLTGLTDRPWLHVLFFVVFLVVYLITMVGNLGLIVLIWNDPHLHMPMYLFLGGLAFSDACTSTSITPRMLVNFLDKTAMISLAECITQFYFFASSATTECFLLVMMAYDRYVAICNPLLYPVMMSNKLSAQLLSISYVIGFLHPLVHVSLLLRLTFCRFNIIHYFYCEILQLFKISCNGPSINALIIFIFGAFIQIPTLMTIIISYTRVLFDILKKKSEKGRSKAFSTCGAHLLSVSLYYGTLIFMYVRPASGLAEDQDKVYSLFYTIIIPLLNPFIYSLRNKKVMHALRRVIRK
Procedure, shortened: as §1

[8] = tested on: T8, O5AK2 M92I
T8 sequence (whole entry): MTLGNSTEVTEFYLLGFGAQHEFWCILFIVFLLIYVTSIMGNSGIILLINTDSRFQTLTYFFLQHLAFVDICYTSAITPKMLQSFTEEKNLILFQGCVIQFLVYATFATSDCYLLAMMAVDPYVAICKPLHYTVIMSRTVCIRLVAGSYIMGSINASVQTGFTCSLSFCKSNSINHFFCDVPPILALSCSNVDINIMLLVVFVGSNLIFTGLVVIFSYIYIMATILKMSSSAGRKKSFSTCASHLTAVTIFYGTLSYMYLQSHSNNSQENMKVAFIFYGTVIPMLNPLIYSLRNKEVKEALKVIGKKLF
Procedure, shortened: as §1

[9] = tested on: T9, O5AN1 C142Y L289F
T9 sequence (whole entry): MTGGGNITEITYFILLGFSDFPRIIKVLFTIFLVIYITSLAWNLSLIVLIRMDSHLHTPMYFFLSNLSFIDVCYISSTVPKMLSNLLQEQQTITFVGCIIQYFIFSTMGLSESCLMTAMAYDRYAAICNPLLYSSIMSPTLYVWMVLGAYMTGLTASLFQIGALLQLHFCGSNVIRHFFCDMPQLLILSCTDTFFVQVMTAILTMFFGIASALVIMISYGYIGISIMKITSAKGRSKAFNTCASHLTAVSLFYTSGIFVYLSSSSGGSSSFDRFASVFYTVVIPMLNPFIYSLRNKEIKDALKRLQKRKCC
Procedure, shortened: as §1

[10] = tested on: T10, O5AN1 L289F
T10 sequence (whole entry): T9 sequence (whole entry) with Y142C
Procedure, shortened: as §1

[11] = tested on: T11, O5AP2 A105T
T11 sequence (whole entry): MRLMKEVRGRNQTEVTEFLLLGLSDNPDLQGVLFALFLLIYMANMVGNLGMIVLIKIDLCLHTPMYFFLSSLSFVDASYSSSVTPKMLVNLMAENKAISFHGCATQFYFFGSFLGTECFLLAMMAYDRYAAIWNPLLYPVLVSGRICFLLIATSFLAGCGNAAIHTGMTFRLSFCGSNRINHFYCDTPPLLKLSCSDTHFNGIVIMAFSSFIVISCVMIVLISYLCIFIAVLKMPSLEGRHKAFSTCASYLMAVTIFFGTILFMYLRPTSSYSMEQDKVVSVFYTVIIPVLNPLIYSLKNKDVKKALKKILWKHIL
Procedure, shortened: as §1

[12] = tested on: T12, O5AU1
T12 sequence (whole entry): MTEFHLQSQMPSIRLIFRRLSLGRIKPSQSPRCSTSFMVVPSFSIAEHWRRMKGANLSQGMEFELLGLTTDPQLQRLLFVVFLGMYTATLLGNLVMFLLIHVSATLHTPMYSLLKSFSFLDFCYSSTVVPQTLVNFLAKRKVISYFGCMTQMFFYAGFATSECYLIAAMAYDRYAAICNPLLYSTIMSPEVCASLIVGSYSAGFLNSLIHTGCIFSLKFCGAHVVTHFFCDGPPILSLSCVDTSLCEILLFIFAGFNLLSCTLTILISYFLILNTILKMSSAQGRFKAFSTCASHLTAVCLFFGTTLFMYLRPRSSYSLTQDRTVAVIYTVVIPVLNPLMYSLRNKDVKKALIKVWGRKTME
Procedure, shortened: as §1

[13] = tested on: T13, O5H14
T13 sequence (whole entry): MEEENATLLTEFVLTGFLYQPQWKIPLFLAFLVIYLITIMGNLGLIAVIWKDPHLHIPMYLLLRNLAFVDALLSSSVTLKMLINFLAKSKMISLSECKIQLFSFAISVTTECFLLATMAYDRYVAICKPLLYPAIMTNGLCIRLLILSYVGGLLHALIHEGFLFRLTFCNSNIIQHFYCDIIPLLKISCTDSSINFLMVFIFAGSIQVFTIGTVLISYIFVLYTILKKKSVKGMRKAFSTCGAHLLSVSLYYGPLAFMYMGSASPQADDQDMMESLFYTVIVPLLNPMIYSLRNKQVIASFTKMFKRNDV
Procedure, shortened: as §1

[14] = tested on: T14, O5H15 V108I S148T T167S
T14 sequence (whole entry): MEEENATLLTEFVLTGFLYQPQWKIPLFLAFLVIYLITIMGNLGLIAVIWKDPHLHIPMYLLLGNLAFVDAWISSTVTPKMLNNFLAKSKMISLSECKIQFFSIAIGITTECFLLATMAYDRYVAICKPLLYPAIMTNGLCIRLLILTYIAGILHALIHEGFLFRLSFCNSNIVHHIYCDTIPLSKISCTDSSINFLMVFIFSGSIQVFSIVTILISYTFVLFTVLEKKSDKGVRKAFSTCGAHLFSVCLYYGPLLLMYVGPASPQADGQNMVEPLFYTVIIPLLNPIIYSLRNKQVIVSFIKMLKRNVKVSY
Procedure, shortened: as §1

[15] = tested on: T15, O6C65 T222A
T15 sequence (whole entry): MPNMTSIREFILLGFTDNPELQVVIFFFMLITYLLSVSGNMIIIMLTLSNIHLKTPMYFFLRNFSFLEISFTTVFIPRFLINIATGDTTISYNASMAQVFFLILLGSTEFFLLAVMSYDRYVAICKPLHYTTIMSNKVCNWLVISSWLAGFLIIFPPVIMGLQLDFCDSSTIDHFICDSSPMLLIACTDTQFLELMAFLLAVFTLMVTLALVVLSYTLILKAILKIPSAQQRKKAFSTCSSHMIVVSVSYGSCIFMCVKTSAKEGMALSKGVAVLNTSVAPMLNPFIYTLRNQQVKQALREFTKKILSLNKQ
Procedure, shortened: as §1

[16] = tested on: T16, O6C70 L181P
T16 sequence (whole entry): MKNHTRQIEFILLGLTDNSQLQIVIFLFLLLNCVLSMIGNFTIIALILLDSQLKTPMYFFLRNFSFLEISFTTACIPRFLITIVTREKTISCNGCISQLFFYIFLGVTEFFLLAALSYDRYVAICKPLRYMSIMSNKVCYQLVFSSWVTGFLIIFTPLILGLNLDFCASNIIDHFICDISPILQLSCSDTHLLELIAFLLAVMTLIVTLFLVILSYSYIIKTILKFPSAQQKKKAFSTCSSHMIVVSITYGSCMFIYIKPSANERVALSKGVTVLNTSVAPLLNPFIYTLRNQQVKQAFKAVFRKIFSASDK
Procedure, shortened: as §1

[17] = tested on: T17, O7E24 S193F P242S
T17 sequence (whole entry): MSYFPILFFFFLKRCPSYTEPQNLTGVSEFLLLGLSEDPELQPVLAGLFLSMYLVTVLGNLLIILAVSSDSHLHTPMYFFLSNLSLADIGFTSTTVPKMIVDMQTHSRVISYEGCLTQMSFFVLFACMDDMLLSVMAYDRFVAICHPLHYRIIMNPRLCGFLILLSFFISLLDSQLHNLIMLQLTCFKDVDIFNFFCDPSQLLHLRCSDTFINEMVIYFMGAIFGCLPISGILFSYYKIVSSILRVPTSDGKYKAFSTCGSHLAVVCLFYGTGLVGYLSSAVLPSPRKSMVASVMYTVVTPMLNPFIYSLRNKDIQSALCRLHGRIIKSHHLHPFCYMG
Procedure, shortened: as §1

[18] = tested on: T18, O7E24
T18 sequence (whole entry): T17 sequence (whole entry) with F193S
Procedure, shortened: as §1

[19] = target: T19, OR10A2 (Homo sapiens) (UniProt Q9H208)
T19 sequence (whole entry): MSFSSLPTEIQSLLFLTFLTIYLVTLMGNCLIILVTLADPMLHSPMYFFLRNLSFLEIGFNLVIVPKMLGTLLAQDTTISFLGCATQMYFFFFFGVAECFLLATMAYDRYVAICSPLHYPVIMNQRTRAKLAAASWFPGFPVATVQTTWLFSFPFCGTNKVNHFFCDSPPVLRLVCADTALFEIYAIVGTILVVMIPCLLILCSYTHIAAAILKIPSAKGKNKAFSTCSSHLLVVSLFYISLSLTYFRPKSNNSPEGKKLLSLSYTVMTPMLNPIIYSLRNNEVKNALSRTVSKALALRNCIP
Procedure, shortened: as §1

[20] = tested on: T20, O5AN1
T20 sequence (whole entry): T9 sequence (whole entry) with K26T, Y142C, F159S, C190S, Q197R, V214I, Y221S, F289L, K309R
Procedure, shortened: as §1

Measured: odorant receptor agonist call

CC1=NC(C)C(C)S1 (centres undefined)
not listed: [20]
inactive: all other assays above

CC1=C(O)C(=O)C(C)O1 (centres undefined)
not listed: [20]
inactive: all other assays above

CCCCCCCC(=O)CCCCCCC
inactive: [20]

O=C1C=CCCCCCCCCCCCCO1
inactive: [20]

CC1CCCCCCCCCCCC(=O)C1 (centres undefined)
active: [20]

CCCCC(S)C(C)CO (centres undefined)
inactive: [19]

OC1CCCCCCCCCCCCCC1
active: [20]

C1CCCCCCCCCCCCCC1
inactive: [20]
